In brackets after ≈: the same amount, converted by molar mass.
Legend:
[1] = Toxicity in CBAxC57BL/6J mouse assessed as effect on seizure by tail at 10 to 100 mg/kg, po bid for 14.5 days; assay type: organism-based; settings: in vivo, 348 h, dose 10-100 mg/kg, time 14.5 day
Summary of the method: (§1)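 R6/2 HD mice and wild-type littermates, male and female, were dosed orally b.i.d. at 10, 30 or 100 mg/kg or with vehicle for 14.5 days. Vehicle was 10% (w/v) hydroxypropyl-β-cyclodextrin in 50 mM citrate buffer. Body weight, body temperature, passive observations and active manipulation scores were recorded. Blood and brain were collected 2 h after the final dose.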

Histone deacetylase 2 = Histone deacetylase 2 (Homo sapiens, UniProt Q92769); test: Inhibition of HDAC2 (unknown origin) using Ac-Arg-Gly-Lys(Ac) as substrate by fluorogenic assay
[2] = In vivo inhibition of Class 1 HDAC in CBAxC57BL/6J mouse brain assessed as increase in histone H4 acetylation at 30 to 100 mg/kg, po bid for 14.5 days by western blot analysis; assay type: organism-based; settings: 348 h, dose 30-100 mg/kg, time 14.5 day
Summary of the method: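 R6/2 and wild-type littermate mice of both sexes were dosed orally b.i.d. for 14.5 days with 10, 30 or 100 mg/kg or vehicle (10% w/v hydroxypropyl-β-cyclodextrin in 50 mM citrate buffer). Half-brains were collected 2 h after the last dose. Dot blots measured global and H4K12 acetylation; Western blots measured H3, H4 and tubulin acetylation. Genotypes were pooled.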

[3] = biological target: Muscarinic acetylcholine receptor M4 (Homo sapiens, UniProt P08173); test: Displacement of [3H]4-DAMP from human recombinant M4 receptor incubated for 1 hr by radiometric scintillation counting analysis
[4] = Toxicity in CBAxC57BL/6J mouse assessed as effect on body weight at 10 to 100 mg/kg, po bid for 14.5 days; assay type: organism-based; settings: in vivo, 348 h, dose 10-100 mg/kg, time 14.5 day; summary of the method: as §1
[5] = Inhibition of Class 2b HDAC in human HEK293 cells using alpha-tubulin as substrate by fluorogenic assay; assay type: cell-based
Histone deacetylase 4 = Histone deacetylase 4 (Homo sapiens, UniProt P56524); test: Inhibition of Class 2A HDAC4 in human Jurkat E6.1 cells using Boc-Lys-(TFA)-AMC as substrate by fluorogenic assay; assay type: cell-based
Summary of the method: (§2)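 Whole-cell assay in Jurkat E6.1 cells with artificial fluorogenic substrates: Boc-Lys-(TFA)-AMC for class IIa/HDAC8 activity, which in this line is mostly HDAC4, and Boc-Lys-(Ac)-AMC for class I/IIb activity. IC50 given as the geometric mean of three experiments.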

[6] = Inhibition of Class 2A HDAC in human HEK293 cells using Boc-Lys(TFA) as substrate by fluorogenic assay; assay type: cell-based
[7] = Intrinsic Clearance in mouse liver microsomes; assay type: ADME, Microsome; settings: read-out: CLH
[8] = biological target: Histone deacetylase 3/Nuclear receptor corepressor 1 (HDAC3/NCoR1) (Homo sapiens); test: Inhibition of HDAC3/NCOR1 (unknown origin) using Boc-Lys(Ac) as substrate by fluorogenic assay
[9] = Oral bioavailability in C57BL/6J mouse at 11.5 mg/kg administered via gavage by LC-MS/MS analysis; assay type: ADME, organism-based; settings: in vivo
Summary of the method: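 Fed male C57Bl/6 mice dosed once intravenously at 3.3 mg/kg and by oral gavage at 11.5 mg/kg. Compound levels were quantified to derive PK parameters.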

Cytochrome P450 3A4 = Cytochrome P450 3A4 (Homo sapiens, UniProt P08684); test: Inhibition of CYP3A4 in human liver microsomes using testosterone as substrate incubated for 30 mins by LC-MS/MS analysis; assay type: ADME
[10] = biological target: Muscarinic acetylcholine receptor M5 (Homo sapiens) (UniProt P08912); test: Displacement of [3H]4-DAMP from human recombinant M5 receptor at 10 uM incubated for 1 hr by radiometric scintillation counting analysis
Summary of the method: (§3)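 Broad selectivity panel of binding, cellular, functional and enzymatic assays run by a contract lab. Each test was done at a single 10 μM concentration and reported as percent inhibition.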

[11] = biological target: Muscarinic acetylcholine receptor M2 (Homo sapiens) (UniProt P08172); test: Displacement of [3H]AF-DX384 from human recombinant M2 receptor at 10 uM incubated for 1 hr by radiometric scintillation counting analysis; summary of the method: as §3
[12] = Kinetic solubility of the compound; assay type: physicochemical; settings: read-out: Kinetic_solubility
[13] = Time during which drug concentration exceeds the IC50 for inhibition of human Class 2A HDAC in C57BL/6J mouse brain at 100 mg/kg, po administered via gavage by LC-MS/MS analysis; assay type: organism-based; settings: in vivo
Summary of the method: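 Single oral gavage doses of 10, 30 or 100 mg/kg were given to C57/BL6 mice. Brain and blood were sampled from 0.25 to 12 h and compound measured by LC-MS/MS. The time that total brain exposure stayed above the class IIa cellular IC50 was then estimated.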

[14] = Tmax in C57BL/6J mouse brain at 11.5 mg/kg, po administered via gavage by LC-MS/MS analysis; assay type: ADME, organism-based
Histone deacetylase 1 = Histone deacetylase 1 (Homo sapiens, UniProt Q13547); test: Inhibition of HDAC1 (unknown origin) using Ac-Arg-Gly-Lys(Ac) as substrate by fluorogenic assay
[15] = biological target: Muscarinic acetylcholine receptor M4 (Homo sapiens) (UniProt P08173); test: Displacement of [3H]4-DAMP from human recombinant M4 receptor at 10 uM incubated for 1 hr by radiometric scintillation counting analysis; summary of the method: as §3
[16] = Inhibition of Class 1/2b HDAC in human Jurkat E6.1 cells using Boc-Lys-(Ac)-AMC as substrate by fluorogenic assay; assay type: cell-based; summary of the method: as §2
[17] = biological target: Sigma non-opioid intracellular receptor 1 (Homo sapiens) (UniProt Q99720); test: Displacement of [3H](+)-pentazocine from human sigma1 receptor at 10 uM incubated for 120 mins by radiometric scintillation counting analysis; summary of the method: as §3
[18] = Stability of the compound in 10% (w/v) hydroxypropyl-beta-cyclodextrin in 50 mM citrate buffer at pH 5 measured over 30 days; assay type: physicochemical; settings: pH 5, 720 h, time 30 day
[19] = Toxicity in CBAxC57BL/6J mouse assessed as effect on ataxia at 10 to 100 mg/kg, po bid for 14.5 days; assay type: organism-based; settings: in vivo, 348 h, dose 10-100 mg/kg, time 14.5 day; summary of the method: as §1

Histone deacetylase 1, sequence (Q13547 whole entry): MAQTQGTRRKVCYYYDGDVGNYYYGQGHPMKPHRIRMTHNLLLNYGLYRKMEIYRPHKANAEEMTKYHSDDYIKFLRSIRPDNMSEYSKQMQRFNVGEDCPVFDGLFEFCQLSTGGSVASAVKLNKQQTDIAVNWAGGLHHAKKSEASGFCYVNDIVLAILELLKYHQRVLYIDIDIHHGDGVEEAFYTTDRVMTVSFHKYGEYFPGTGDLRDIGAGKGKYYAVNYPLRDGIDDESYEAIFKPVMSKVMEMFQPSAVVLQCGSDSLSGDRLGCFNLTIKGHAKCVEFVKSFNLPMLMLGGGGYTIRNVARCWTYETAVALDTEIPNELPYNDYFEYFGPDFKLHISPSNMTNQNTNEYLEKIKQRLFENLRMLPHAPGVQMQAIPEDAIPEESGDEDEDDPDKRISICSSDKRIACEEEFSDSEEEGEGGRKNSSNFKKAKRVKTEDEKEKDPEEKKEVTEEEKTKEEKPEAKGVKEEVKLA
Muscarinic acetylcholine receptor M5 (Homo sapiens), sequence (P08912 whole entry): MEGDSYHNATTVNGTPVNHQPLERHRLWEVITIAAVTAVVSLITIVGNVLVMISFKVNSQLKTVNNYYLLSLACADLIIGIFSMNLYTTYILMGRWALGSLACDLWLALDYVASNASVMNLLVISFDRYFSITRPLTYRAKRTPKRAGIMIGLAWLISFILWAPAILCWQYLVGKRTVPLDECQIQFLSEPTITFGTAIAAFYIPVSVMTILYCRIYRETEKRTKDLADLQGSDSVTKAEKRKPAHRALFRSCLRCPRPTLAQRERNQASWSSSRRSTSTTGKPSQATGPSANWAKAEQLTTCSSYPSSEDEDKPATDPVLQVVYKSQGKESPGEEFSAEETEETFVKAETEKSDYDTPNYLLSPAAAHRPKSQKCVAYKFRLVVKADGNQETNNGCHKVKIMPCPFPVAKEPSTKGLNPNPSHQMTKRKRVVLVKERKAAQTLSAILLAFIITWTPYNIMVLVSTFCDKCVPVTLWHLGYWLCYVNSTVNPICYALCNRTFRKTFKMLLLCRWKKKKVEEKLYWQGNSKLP
Cytochrome P450 3A4, sequence (P08684 whole entry): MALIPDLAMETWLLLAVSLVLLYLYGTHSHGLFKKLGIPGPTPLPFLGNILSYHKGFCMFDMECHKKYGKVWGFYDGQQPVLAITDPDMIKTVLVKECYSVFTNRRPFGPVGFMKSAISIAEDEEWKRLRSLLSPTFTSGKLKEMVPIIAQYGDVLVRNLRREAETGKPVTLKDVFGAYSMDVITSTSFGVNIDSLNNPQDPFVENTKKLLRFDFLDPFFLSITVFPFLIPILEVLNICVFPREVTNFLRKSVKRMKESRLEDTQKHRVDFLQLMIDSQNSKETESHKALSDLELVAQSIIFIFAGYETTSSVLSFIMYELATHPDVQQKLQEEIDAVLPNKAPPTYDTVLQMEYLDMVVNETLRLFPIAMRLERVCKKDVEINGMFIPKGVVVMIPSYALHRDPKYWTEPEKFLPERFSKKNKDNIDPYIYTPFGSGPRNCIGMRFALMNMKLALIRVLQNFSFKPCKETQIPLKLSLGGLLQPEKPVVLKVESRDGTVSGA
Muscarinic acetylcholine receptor M4, sequence (P08173 whole entry): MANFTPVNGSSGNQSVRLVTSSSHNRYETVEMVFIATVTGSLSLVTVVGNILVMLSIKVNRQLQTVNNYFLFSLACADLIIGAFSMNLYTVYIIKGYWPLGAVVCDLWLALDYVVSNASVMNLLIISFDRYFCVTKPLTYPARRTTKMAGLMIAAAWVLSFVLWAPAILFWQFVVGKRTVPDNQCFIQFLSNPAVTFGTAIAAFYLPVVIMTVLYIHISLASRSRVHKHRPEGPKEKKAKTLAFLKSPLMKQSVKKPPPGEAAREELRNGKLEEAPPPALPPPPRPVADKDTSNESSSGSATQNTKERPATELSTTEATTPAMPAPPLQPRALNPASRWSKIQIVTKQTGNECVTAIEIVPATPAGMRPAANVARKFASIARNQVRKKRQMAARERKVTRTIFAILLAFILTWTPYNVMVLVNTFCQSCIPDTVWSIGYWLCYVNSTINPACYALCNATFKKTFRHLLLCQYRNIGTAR
Muscarinic acetylcholine receptor M4 (Homo sapiens), sequence (P08173 whole entry): as above
Muscarinic acetylcholine receptor M2 (Homo sapiens), sequence (P08172 whole entry): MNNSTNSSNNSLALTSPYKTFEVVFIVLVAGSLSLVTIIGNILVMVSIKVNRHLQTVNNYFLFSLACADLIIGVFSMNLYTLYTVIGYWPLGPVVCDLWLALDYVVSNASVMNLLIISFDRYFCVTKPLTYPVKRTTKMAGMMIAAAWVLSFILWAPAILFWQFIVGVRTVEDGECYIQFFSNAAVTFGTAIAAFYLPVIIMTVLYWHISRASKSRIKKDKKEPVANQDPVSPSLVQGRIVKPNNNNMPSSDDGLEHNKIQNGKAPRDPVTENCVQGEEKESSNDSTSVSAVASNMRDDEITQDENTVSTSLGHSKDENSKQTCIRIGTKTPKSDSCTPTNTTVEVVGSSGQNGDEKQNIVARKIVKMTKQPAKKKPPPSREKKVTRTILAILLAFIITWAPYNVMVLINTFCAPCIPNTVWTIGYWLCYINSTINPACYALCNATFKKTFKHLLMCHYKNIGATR
Sigma non-opioid intracellular receptor 1 (Homo sapiens), sequence (Q99720 whole entry): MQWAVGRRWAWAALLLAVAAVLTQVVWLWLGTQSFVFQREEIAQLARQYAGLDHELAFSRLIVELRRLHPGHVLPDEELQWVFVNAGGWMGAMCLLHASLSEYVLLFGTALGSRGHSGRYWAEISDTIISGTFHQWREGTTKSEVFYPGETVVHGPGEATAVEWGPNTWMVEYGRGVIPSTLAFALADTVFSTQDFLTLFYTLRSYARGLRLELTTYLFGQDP
Histone deacetylase 2, sequence (Q92769 whole entry): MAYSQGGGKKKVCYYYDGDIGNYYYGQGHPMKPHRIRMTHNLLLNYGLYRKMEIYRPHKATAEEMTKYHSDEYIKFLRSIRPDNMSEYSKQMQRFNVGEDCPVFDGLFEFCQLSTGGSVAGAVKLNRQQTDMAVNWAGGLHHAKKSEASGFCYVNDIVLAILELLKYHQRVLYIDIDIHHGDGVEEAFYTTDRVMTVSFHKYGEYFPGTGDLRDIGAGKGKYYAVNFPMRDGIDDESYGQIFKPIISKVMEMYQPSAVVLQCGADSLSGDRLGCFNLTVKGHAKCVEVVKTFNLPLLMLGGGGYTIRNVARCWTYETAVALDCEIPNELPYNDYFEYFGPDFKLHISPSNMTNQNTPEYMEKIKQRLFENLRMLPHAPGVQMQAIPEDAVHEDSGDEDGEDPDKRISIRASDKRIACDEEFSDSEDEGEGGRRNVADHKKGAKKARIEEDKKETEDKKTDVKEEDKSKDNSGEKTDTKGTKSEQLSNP
Histone deacetylase 4, sequence (P56524 whole entry): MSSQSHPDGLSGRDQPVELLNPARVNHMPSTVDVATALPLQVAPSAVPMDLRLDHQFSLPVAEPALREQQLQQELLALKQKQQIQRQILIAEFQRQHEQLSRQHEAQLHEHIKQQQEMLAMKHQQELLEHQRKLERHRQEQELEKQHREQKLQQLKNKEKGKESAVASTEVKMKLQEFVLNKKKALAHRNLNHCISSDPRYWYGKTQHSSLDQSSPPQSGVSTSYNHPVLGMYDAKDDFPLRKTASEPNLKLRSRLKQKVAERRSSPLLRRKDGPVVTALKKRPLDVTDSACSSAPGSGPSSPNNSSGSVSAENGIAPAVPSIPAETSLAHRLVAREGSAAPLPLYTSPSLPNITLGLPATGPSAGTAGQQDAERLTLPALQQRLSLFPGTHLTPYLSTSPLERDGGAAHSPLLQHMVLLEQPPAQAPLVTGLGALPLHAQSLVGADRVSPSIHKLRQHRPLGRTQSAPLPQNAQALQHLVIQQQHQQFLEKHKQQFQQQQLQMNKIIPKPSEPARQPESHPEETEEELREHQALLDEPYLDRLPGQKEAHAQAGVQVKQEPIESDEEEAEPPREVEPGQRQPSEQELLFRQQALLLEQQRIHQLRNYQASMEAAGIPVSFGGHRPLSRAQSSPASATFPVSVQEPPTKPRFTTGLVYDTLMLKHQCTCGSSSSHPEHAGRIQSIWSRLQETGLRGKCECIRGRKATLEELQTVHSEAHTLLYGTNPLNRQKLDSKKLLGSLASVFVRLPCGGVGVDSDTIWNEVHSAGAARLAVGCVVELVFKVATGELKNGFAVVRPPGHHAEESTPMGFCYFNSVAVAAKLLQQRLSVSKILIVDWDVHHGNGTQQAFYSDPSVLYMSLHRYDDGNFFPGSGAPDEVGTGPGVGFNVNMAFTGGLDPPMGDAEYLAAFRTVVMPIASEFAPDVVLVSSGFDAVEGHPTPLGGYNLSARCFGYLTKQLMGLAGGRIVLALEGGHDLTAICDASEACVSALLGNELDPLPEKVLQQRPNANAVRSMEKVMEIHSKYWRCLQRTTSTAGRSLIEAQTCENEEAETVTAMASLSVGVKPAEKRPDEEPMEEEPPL

Compound: C[C@H](CN1CCC[C@@H]1C)NC(=O)c1ccc(-c2noc(C(F)(F)F)n2)cc1
- Activity [1]: Non-Toxic
- IC50 (Histone deacetylase 2): 27 µM
- Activity [2]: Toxic
- Kd [3]: > 5 µM
- Activity [4]: Non-Toxic
- IC50 [5]: > 29 µM
- IC50 (Histone deacetylase 4): 0.04 µM
- IC50 [6]: 0.01 µM
- CLint scaled [7]: 86 mL/min/kg
- IC50 [8]: 10 µM
- bioavailability [9]: 100%
- IC50 (Cytochrome P450 3A4): > 50 µM
- inhibition [10]: > 80%
- inhibition [11]: > 80%
- solubility kinetic [12]: 166 µM (≈ 63.5 µg/mL)
- T>IC50 [13]: 14 h
- Tmax [14]: 30 min
- IC50 (Histone deacetylase 1): 17 µM
- inhibition [15]: > 80%
- IC50 [16]: 5 µM
- inhibition [17]: > 50%
- Stabilty [18]: Stable
- Activity [19]: Non-Toxic

— ChEMBL document CHEMBL4680373, “Evaluation of 5-(Trifluoromethyl)-1,2,4-oxadiazole-Based Class IIa HDAC Inhibitors for Huntington's Disease” (ACS Med Chem Lett, 2021)
